# Laboratory results from paper PMC2112435 (The Journal of Cell Biology, 1983).
# How the values were obtained:
# [1] = tested on: polymorphonuclear leukocytes (PMNs); assay: 125I-BSA uptake and release of TCA-precipitable BSA by PMNs; format: cell-based, rabbit; settings: for k2, rate constant of further processing / k3, rate constant of release of intact material / k3/k2 + k3 / Rate constant for depletion of Ap: Table I
# Summary of the method: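 Rabbit PMNs in HBSS with 2.4 mg/ml HEPES, 3.3×10^6 cells/ml, settled 15 min at 23°C as a monolayer. Incubated 30 min at 37°C with ¹²⁵I-BSA (6.5 μCi/ml), 1% unlabeled BSA and 2×10^-8 M unlabeled FNLLP to stimulate pinocytosis. Washed 10 min at 4°C, then held in fresh HBSS at 37°C or 4°C for varied times. Medium assayed for TCA-precipitable counts. k3 (release) and k2 (digestion/storage) taken from a kinetic pinosome model.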
# [2] = tested on: polymorphonuclear leukocytes (PMNs); assay: 3H-FNLLP peptide uptake and release by PMN monolayers; format: cell-based, rabbit
# [3] = tested on: polymorphonuclear leukocytes (PMNs); settings: chemotactic peptide taken up by PMNs; cited from earlier work
# [4] = Table I line 2, 2 x 10-0 M/L as printed
# [5] = Table I line 4, 2 X 10^-5 M/L as printed (second time)
substance,measurement,setting,value
"BSA: bovine serum albumin (fatty-acid-free), iodinated by the chloramine-T method, pinocytic marker","k2, rate constant of further processing",[1]; BSA 1.5 X 101 cpm/L as printed,0.080 min⁻¹
same,"k3, rate constant of release of intact material",[1]; BSA 1.5 X 101 cpm/L as printed,"0,103 min-1"
same,k3/k2 + k3,[1]; BSA 1.5 X 101 cpm/L as printed,0.56
same,"k2, rate constant of further processing",[1]; BSA 3.7 X 109 cpm/L,"0,076 min-1"
same,"k3, rate constant of release of intact material",[1]; BSA 3.7 X 109 cpm/L,0.108 min⁻¹
same,k3/k2 + k3,[1]; BSA 3.7 X 109 cpm/L,0.59
same,Rate constant for depletion of Ap,[1]; BSA concentration 1.5 X 101 cpm/L as printed,0.182 min⁻¹
same,Rate constant for depletion of Ap,[1]; BSA concentration 3.7 X 109 cpm/L,0.182 min⁻¹
same,rate constant of release of TCA-precipitable BSA,"[1]; as Fig. 4, release at 37C",0.182 min⁻¹
same,half-life of release of intact material,[1]; uptake primarily via bulk-fluid-phase,~4 min
N-formyinorleucylleucylphenylalanme [FNLLP],rate constant of filling the reversible pinocytic pool,"[2]; 2 x 10^-8 M 3H-FNLLP, 37C (Fig. 10)",0.165 min⁻¹
same,"k2, rate constant of further processing (digestion or storage)","[2]; Table I line 1, 2 X 10^-5 M/L",0.097 min⁻¹
same,"k3, rate constant of release of intact peptide","[2]; Table I line 1, 2 X 10^-5 M/L",0.101 min⁻¹
same,k3/k2 + k3,"[2]; Table I line 1, 2 X 10^-5 M/L",0.51
same,"k3, rate constant of release of intact peptide",[2]; [4],0.095 min⁻¹
same,k3/k2 + k3,[2]; [4],0.50
same,"k2, rate constant of further processing (digestion or storage)","[2]; Table I line 3, 2 X 10^-7 M/L",0.117 min⁻¹
same,"k3, rate constant of release of intact peptide","[2]; Table I line 3, 2 X 10^-7 M/L",0.081 min⁻¹
same,k3/k2 + k3,"[2]; Table I line 3, 2 X 10^-7 M/L",0.41
same,"k2, rate constant of further processing (digestion or storage)",[2]; [5],0.131 min⁻¹
same,"k3, rate constant of release of intact peptide",[2]; [5],0.067 min⁻¹
same,k3/k2 + k3,[2]; [5],0.34
same,"k2, rate constant of further processing (digestion or storage)","[2]; Table I line 5, 2 X 10^-9 M/L","0,128 min-1"
same,"k3, rate constant of release of intact peptide","[2]; Table I line 5, 2 X 10^-9 M/L","0,070 min-1"
same,k3/k2 + k3,"[2]; Table I line 5, 2 X 10^-9 M/L",0.35
same,"probability that pinocytosed material will be released intact, ratio k3/(k2 + k3)",[2]; estimate from Table I,approximately 0.5
same,t1/2 of release of accumulated peptide as intact peptide,"[2]; inhibitor cocktail (5 mM 2-deoxy-D-glucose, 1 mM sodium fluoride, 0.3 M sucrose, glucose-free HBSS), 37C, 2 x 10^-8 M 3H-FNLLP",4 min
same,time at which the amount of peptide accumulated reaches a plateau,"[2]; inhibitor cocktail, 2 x 10^-8 M 3H-FNLLP, 37C (Fig. 5)",~ 15 min
same,rate constant of release of intact peptide,"[2]; inhibitor cocktail, 37C, 2 x 10^-8 M 3H-FNLLP",0.173 min⁻¹
same,t1/2 of release as digested peptide,[3],23 min
